The list is not random: actives were taken first. Their share in the collection is about 3.2%.
DENV2 CPE = protects cells from dengue virus 2 cytopathic effect. hit rate 1.7% among 350,000. AID 651640. DENV2-infected cells, cytopathic effect rescue, plate reader. CPE inhibition, % at 9.99 µM; in the data active means CPE inhibition above about 20%, passing the limit was not always enough; tested in BHK-21 cells;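 further: 0% = median of neutral control wells and 100% = median of positive control wells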
rRNA inh HTS = inhibitors of bacterial rRNA selective over humanized ribosomes; GFP signal change (wild-type ribosome), % (no concentration beside the values); E. coli WT GFP vs humanized-ribosome RFP mutants, fluorescence, 24 h; active compounds read low; DMSO median 0, no signal -100; hit rate 1.6% among 350,000;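 active means significant combined selectivity score with lowered wild-type GFP, culture density cut under 30%, mutant RFP and density less affected; inactive means any of these conditions unmet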
Cneo AK release = Cryptococcus neoformans lysis via adenylate kinase release; C. neoformans lysis, adenylate kinase release luminescence, 4 h; normalised: neutral wells 0, clomiphene wells 100; lysis activity, % at 15 µM; hit rate 0.2% among 360,000; AID 651654;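 active means mean lysis activity across replicates of at least 80%, whatever share of replicates individually reach that level; inactive means mean lysis activity below 80%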
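Schedule: static 4 h at 37 °C with compound, 1 h detection; system: C. neoformans cells; benchmarks: Clomiphene as positive control; buffer or medium: fresh YPD medium; measure: luminescence rise reflecting yeast cell lysis; measured by: luminescent adenylate kinase detection reagent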
AF4-AF9 inh = blocks AF4 peptide binding to human AF9. P42568. AlphaScreen, biotin-AF4 peptide binding to FLAG-AF9. inhibition, % at 10 µM. hit rate 0.47% among 350,000;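 active means every replicate reaching a set inhibition limit, whatever the replicate mean, cut at about 25% in these data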;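 further: 0% = plate neutral control median and 100% = total signal loss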
PfHsp90 yeast 2 = reduces growth (ATP signal) of yeast expressing P. falciparum Hsp90; AID 504621; inhibition, % at 9.4 µM; S. cerevisiae expressing PfHsp90, BacTiter-Glo ATP, 48 h; yeast lacking PDR1 and PDR3 efflux regulators; hit rate 0.32% among 310,000;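 active means every replicate shows inhibition above about 80%, whatever the replicate mean, limit read from the data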;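 further: 0% = DMSO neutral controls and 100% = 20 µM radicicol positive controls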
S100A4 MyoIIA = blocks human S100A4 binding to myosin IIA peptide; P26447; S100A4/TAMRA-MyoIIA peptide fluorescence polarization; inhibition, % at 10.7 µM; hit rate 0.14% among 360,000; AID 652163;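 active means mean inhibition of at least 70% across replicates, with every replicate also reaching that level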
Target sequence (P26447 whole entry, looked up): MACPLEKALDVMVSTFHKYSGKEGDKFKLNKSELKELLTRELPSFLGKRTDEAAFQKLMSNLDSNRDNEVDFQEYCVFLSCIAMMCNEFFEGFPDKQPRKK
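Test system – S100A4 monomer (human) · Compound – single-point compound testing · Schedule – 5 min incubation before reading · Probe or stimulus – TAMRA-labelled myosin IIA heavy-chain peptide probe, 5 nM · Benchmarks – neutral control DMSO, positive control TFP · Medium – Calcium-containing HEPES buffer, pH 7.2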
An asterisk follows results filed as active; ? = inconclusive; . = not tested or not shown.

SMILES	DENV2 CPE	rRNA inh HTS	Cneo AK release	AF4-AF9 inh	PfHsp90 yeast 2	S100A4 MyoIIA
CC(=O)OCn1ncc(N2CCOCC2)c(Br)c1=O	5	7	-1	42*	-1	5
Cc1cc(OC(=O)c2cc([N+](=O)[O-])ccc2Cl)c([N+](=O)[O-])c(=O)[nH]1	-1	-17	-2	47*	-4	8
C[C@H]1CN([C@@H](C)CO)C(=O)c2ccccc2-c2ccccc2CO[C@H]1CN(C)Cc1ccc(C(=O)O)cc1	0	5	-3	-3	.	12
CN1C(=O)c2cc(NC(=O)Nc3cccc(Cl)c3)ccc2OC[C@@H]2O[C@H](CC(=O)O)CC[C@H]21	?	3	59	0	.	-1
CN1CCN(C(=O)C[C@H]2CC[C@@H]3[C@H](COC[C@H](O)CN3CC3CCOCC3)O2)CC1	?	-3	2	-4	.	8
CCOC(=O)N1CCC(N2Cc3cccc(C(=O)Nc4ccccc4OC)c3C2=O)CC1	-5	-21*	15	2	-11	5
COc1ccc2c(c1)OC[C@H]1[C@H]2N2C(=O)c3ccc(F)cc3NC(=O)[C@@]2(C)[C@H]1c1ccccc1	55*	-5	-4	.	.	-9
C[C@@H]1CN([C@@H](C)CO)C(=O)c2cc(NC(=O)CCCCCC(=O)Nc3ccccc3N)ccc2O[C@@H]1CN(C)C(=O)Nc1ccc2c(c1)OCO2	30*	2	.	1	.	4
CCCNC(=O)N1CC2(C1)[C@H](c1ccccc1)[C@H](CO)N2C(=O)C1CCCCC1	65*	0	.	-4	.	-3
Cc1cc(=O)oc2cc(OCCSCCN3CCCC3)ccc12	37*	7	0	-2	.	-3
Cc1cccc(C)c1Nc1ncnc2ccccc12	1	-34*	0	2	-2	-8
CCCCCC(O)CCCC(=O)O (configuration not stated)	8	.	-1	-5	5	-8
CC(=O)Oc1cccc(C2=CC(=O)CC(C)(C)C2=O)c1	22*	19	10	-3	.	7
Cc1ccc(S(=O)(=O)N(C)C[C@@H]2Oc3ccc(NC(=O)Nc4c(C)noc4C)cc3CC(=O)N([C@@H](C)CO)C[C@@H]2C)cc1	6	2	47	2	.	0
C[C@H](CO)N1C[C@H](C)[C@H](CN(C)C(=O)C2CCC2)Oc2cc(C#C[C@@H](C)O)ccc2S1(=O)=O	-9	-2	0	-1	.	22
Cc1ccccc1S(=O)(=O)N[C@@H]1CC[C@H](CCNS(=O)(=O)c2cccc(F)c2)O[C@H]1CO	-4	-4	90*	-3	.	0
C[C@@H]1CN([C@@H](C)CO)C(=O)c2cc(NS(=O)(=O)c3ccc(F)cc3)ccc2O[C@@H](C)CCCCO[C@H]1CN(C)C(=O)C1CCCCC1	0	-1	-7	3	.	-30
COc1ccc(OC)c(S(=O)(=O)NC(=O)C2(C)CCN2C(=O)c2ccco2)c1 (configuration not stated)	9	-1	1	0	.	0
C[C@H](CO)N1C[C@H](C)[C@@H](CN(C)C(=O)Nc2ccc(C(F)(F)F)cc2)Oc2ccc(NC(=O)Cn3cnnn3)cc2CC1=O	-4	1	49	-5	.	-4
O=[N+]([O-])c1ccc(Nc2nc(N/N=C/c3cccc(F)c3)nc(N3CCCC3)n2)cc1	-5	4	.	8	-34	-16
C[C@H](CO)N1C[C@H](C)[C@H](CN(C)C)OCc2cn(nn2)CCCC1=O	.	-2	.	.	.	.
Cc1ccnc(NS(=O)(=O)c2ccc(NC(=O)c3cccc(Cl)c3)cc2)n1	?	-2	-2	-2	.	0
C[C@@H]1CN([C@@H](C)CO)C(=O)c2cc(C#CCc3ccccc3)cnc2O[C@@H]1CN(C)Cc1cccc(F)c1	15	-4	0	5	.	-49
Cc1noc(C)c1NC(=O)N(C)C[C@H]1Oc2cc(C#CCC(C)C)ccc2S(=O)(=O)N([C@@H](C)CO)C[C@H]1C	1	-2	0	1	.	0
